Test results as given in article PMC4143594 (Clinical Drug Investigation, 2014).
Like-named read-outs stand apart in the source and are kept apart here.

Tests used:
[1] = type: in vivo, healthy subjects (human); conditions: for C max,IDeg,SD, mean estimate: serum, ELISA
In short: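 Fasted healthy adults (n=20) in a randomised, open-label, complete crossover received single SC doses of 0.4 U/kg, 13–21 days apart. Dosing was by syringe into a lifted skinfold of anterior thigh, lower abdominal wall or outer deltoid, each followed by a 24-h euglycaemic clamp (4.5 mmol/L). Serum was sampled over 120 h and assayed by compound-specific sandwich ELISA (LLOQ 20 pmol/L).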

[2] = 24-h euglycaemic clamp after a single SC dose; type: in vivo, healthy subjects (human)
[3] = cited from earlier work
[4] = single SC dose 0.4 U/kg in abdomen, 20 evaluations
[5] = single SC dose 0.4 U/kg in deltoid, 20 evaluations
[6] = single SC dose 0.4 U/kg in thigh, 19 evaluations
[7] = single SC dose 0.4 U/kg, ANOVA of log-transformed AUC
[8] = single SC dose 0.4 U/kg, ANOVA of log-transformed values

For insulin degludec, the “Maximum concentration (C max,IDeg,SD) higher in deltoid or abdomen than in thigh” value ([1]; single SC dose 0.4 U/kg) was 23–27%, the “C max,IDeg,SD, mean estimate” value [1, 4] was 2,388 pmol/L and the “C max,IDeg,SD, mean estimate” value [1, 5] was 2,462 pmol/L. For the same substance, the “C max,IDeg,SD, mean estimate” value [1, 6] was 1,938 pmol/L, the “AUCIDeg,0–120h,SD mean ratio [95 % CI], abdomen vs. deltoid” value [1, 7] was 1.01 [0.96–1.06] and the “AUCIDeg,0–120h,SD mean ratio [95 % CI], abdomen vs. thigh” value [1, 7] was 1.07 [1.03–1.11]. The “AUCIDeg,0–120h,SD mean ratio [95 % CI], deltoid vs. thigh” value [1, 7] was 1.06 [1.01–1.10], the “C max,IDeg,SD mean ratio [95 % CI], abdomen vs. deltoid” value [1, 8] was 0.97 [0.84–1.12] and the “C max,IDeg,SD mean ratio [95 % CI], abdomen vs. thigh” value [1, 8] was 1.23 [1.07–1.42]. For the same substance, the “C max,IDeg,SD mean ratio [95 % CI], deltoid vs. thigh” value [1, 8] was 1.27 [1.08–1.49], the “GIRmax,SD, mean estimate” value [2, 4] was 3.0 mg/(kg·min) and the “GIRmax,SD, mean estimate” value [2, 5] was 3.0 mg/(kg·min). The “GIRmax,SD, mean estimate” value [2, 6] was 2.7 mg/(kg·min) and the “Time to reach steady state” value ([3]; once-daily injections) was 2 to 3 days.
In the case of insulin detemir, the “AUC higher following SC injection in abdomen or deltoid than in thigh” value [3] is given as “approximately 10%”.
In the case of insulin glargine, the “Half-life after SC administration” value [3] is given as 12 h.
